How the values were obtained:
[1] = species: Homo sapiens; experiment: Selectivity ratio of IC50 for human OCT2 expressed in HEK293 cells to IC50 for human OCT3 expressed in HEK293 cells; assay type: cell-based
[2] = target: T1, Solute carrier family 22 member 1 (Homo sapiens, UniProt O15245); experiment: Inhibition of human OCT1 expressed in HEK293 cells assessed as decrease in uptake of substrate [3H]MPP+ after 1 min by liquid scintillation counting method; assay type: cell-based
T1 sequence (O15245 whole entry): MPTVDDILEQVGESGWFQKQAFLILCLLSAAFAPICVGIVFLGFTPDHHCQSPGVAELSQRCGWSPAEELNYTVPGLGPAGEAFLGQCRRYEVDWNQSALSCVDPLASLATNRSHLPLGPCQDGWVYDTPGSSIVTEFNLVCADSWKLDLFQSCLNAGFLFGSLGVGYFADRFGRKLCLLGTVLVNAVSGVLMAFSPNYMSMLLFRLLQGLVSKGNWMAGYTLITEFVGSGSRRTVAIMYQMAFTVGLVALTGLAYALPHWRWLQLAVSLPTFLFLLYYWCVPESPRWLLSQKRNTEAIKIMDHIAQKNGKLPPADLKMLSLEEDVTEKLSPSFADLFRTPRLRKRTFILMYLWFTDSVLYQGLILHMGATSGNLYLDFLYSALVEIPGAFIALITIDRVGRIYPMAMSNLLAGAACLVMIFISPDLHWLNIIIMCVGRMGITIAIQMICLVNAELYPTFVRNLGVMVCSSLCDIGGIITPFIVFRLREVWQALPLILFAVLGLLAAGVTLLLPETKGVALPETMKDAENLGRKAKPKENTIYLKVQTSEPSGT
In short: (§1)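 Stably transfected HEK293 cells expressing hOCT1, hOCT2 or hOCT3; 1 min uptake of [3H]MPP+ (1 μM) measured across inhibitor concentrations 10^-8 to 10^-2.5 M. Signal corrected for nonspecific background in empty-vector control cells; data as mean ± SD; IC50 obtained by nonlinear regression.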

[3] = species: Homo sapiens; experiment: Selectivity ratio of IC50 for human OCT1 expressed in HEK293 cells to IC50 for human OCT3 expressed in HEK293 cells; assay type: cell-based
[4] = target: T2, Solute carrier family 22 member 3 (Homo sapiens, UniProt O75751); experiment: Inhibition of human OCT3 expressed in HEK293 cells assessed as decrease in uptake of substrate [3H]MPP+ after 1 min by liquid scintillation counting method; assay type: cell-based; in short: as §1
T2 sequence (O75751 whole entry): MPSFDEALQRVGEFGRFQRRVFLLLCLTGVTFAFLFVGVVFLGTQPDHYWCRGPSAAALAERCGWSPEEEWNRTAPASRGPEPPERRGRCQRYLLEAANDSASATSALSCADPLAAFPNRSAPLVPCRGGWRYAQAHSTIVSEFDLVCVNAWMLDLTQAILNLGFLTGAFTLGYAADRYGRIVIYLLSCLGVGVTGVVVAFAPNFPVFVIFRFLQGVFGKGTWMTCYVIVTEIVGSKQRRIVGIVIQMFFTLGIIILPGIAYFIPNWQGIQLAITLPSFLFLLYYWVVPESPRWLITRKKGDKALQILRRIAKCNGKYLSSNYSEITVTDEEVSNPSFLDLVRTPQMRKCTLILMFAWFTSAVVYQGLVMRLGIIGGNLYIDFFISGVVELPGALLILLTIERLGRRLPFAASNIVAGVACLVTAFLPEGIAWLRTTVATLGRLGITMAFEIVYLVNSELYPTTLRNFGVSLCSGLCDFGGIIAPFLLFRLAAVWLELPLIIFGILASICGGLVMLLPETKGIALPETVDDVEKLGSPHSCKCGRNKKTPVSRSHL

[5] = target: T3, Solute carrier family 22 member 2 (Homo sapiens, UniProt O15244); experiment: Inhibition of human OCT2 expressed in HEK293 cells assessed as decrease in uptake of substrate [3H]MPP+ after 1 min by liquid scintillation counting method; assay type: cell-based; in short: as §1
T3 sequence (O15244 whole entry): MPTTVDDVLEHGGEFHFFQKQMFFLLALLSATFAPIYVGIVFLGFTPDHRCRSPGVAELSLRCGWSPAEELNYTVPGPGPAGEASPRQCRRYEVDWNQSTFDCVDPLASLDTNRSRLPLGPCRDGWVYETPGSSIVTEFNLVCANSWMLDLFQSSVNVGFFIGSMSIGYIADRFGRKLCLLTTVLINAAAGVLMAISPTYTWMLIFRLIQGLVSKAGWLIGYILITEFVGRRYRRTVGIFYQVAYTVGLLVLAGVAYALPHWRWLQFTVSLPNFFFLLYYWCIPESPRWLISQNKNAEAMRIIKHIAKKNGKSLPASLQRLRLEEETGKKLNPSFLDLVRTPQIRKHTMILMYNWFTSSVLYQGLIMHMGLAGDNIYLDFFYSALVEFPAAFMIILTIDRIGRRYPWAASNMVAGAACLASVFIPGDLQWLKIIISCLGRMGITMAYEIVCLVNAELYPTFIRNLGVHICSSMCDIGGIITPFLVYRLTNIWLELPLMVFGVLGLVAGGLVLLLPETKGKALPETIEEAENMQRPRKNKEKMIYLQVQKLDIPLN

[6] = target: T2, Solute carrier family 22 member 3; experiment: Competitive inhibition of human OCT3 expressed in HEK293 cells up to 25 uM in presence of varying concentration of MPP+ by Lineweaver-Burk plot analysis; assay type: cell-based
In short: (§2)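 HEK293 cells stably expressing hOCT3; 1 min cellular accumulation of MPP+ (1-150 μM) with or without inhibitor at two concentrations. Uptake corrected for background in non-transporter-expressing control cells. Saturation curves fitted by nonlinear regression to a mixed-model inhibition equation to define mode of inhibition; Lineweaver-Burk transforms used for display.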

[7] = target: T2, Solute carrier family 22 member 3; experiment: Inhibition of OCT3 (unknown origin)
[8] = target: T2, Solute carrier family 22 member 3; experiment: Competitive inhibition of human OCT3 expressed in HEK293 cells up to 10 uM in presence of varying concentration of MPP+ by Lineweaver-Burk plot analysis; assay type: cell-based; in short: as §2
[9] = target: T2, Solute carrier family 22 member 3; experiment: Competitive inhibition of human OCT3 expressed in HEK293 cells in presence of varying concentration of MPP+ by Lineweaver-Burk plot analysis; assay type: cell-based; in short: as §2

SMILES	IC50 [2]	IC50 [4]	IC50 [5]	inhibition (INH) [6]	IC50 [7]	inhibition (INH) [8]	inhibition (INH) [9]	Ratio IC50 [1]	Ratio IC50 [3]
N=C(N)Nc1ccc(F)cc1	22.6 µM	27.8 µM	48.3 µM	–	–	–	–	< 5	< 5
N=C(N)N [GUANIDINE]	–	–	–	–	2200 to 6200 µM	–	–	–	–
N=C(N)Nc1cccc(Cl)c1	–	–	–	–	–	–	–	8	< 5
N=C(N)Nc1ccccc1 [PHENYLGUANIDINE]	41.1 µM	99.8 µM	89 µM	–	–	–	–	< 5	< 5
NC(N)=Nc1cccc(Cl)c1	13.7 µM	7.6 µM	60.5 µM	–	–	–	–	–	–
Cc1ccc(NC(=N)N)cc1	10 µM	4.6 µM	9.3 µM	–	–	–	–	< 5	< 5
N=C(N)Nc1ccc(Cc2ccccc2)cc1	762 µM	452 µM	96.2 µM	–	–	–	–	< 5	< 5
C=C[C@H]1C[N@@]2CC[C@H]1C[C@H]2[C@H](O)c1ccnc2ccc(OC)cc12 [QUININE]	–	–	–	–	–	–	Active	–	–

Second part, led by results:

IC50 [2]	IC50 [4]	IC50 [5]	inhibition (INH) [6]	IC50 [7]	inhibition (INH) [8]	inhibition (INH) [9]	SMILES	Ratio IC50 [1]	Ratio IC50 [3]
10 µM	2.8 µM	18.9 µM	Active	–	–	–	N=C(N)Nc1ccc(Cl)cc1	6	< 5
0.9 µM	2.2 µM	8.3 µM	–	–	Active	–	CC(C)(C)c1ccc(N=C(N)N)cc1	< 5	< 5
6.3 µM	4.8 µM	11.3 µM	–	–	–	–	N=C(N)Nc1ccc(Br)cc1	< 5	< 5
2.4 µM	1.5 µM	4.4 µM	–	–	–	–	NC(N)=Nc1ccc(I)cc1	< 5	< 5
